Data published in PubChem BioAssay AID623950 (Broad Institute, 2012).
The source made the active and inactive calls.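 The calls were made as follows: active = compounds lowering cell ATP signal with fitted IC50 at most twice the highest tested dose; inconclusive = flat fit with 30 to 70% signal loss, or poor fit; inactive = the rest.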

tested on: HeLa viability, CellTiter-Glo ATP luminescence; test: toxicity to human HeLa cells – cell-based, CellTiter-Glo luminescence, dry powder samples, cytotoxicity control for pyoverdine inhibitor project, dose response (AID 623950); conditions: not given
Method in brief: (§1)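 Measured by: CellTiter-Glo luminescence as viability measure / Test system: HeLa cells / Amount: 2,500 cells per well / Doses: compound dose series in threefold dilution steps / Timing: cell growth 24 h at 37 °C, then 48 h compound exposure / Medium: phenol red-free DMEM, 10% FBS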

Row | SMILES | IC50
1 | Cc1ccc(C(C#N)c2ccc(Cl)cc2)nc1C#N (stereo not drawn) | > 100 µM (inactive)
2 | N#CC(c1ccc(C(F)(F)F)cc1)c1ccc(C(F)(F)F)c(Cl)n1 (stereo not drawn) | 38.1 µM
3 | N#CC(c1cccc(Cl)n1)c1ccc(Cl)cc1Cl (stereo not drawn) | > 100 µM (inactive)
4 | N#CC(c1ccc(C(F)(F)F)cc1)c1cccc(C(F)(F)F)n1 (stereo not drawn) | > 100 µM (inactive)
5 | N#CC(c1ccc(C(F)(F)F)c(Cl)n1)c1ccc(Cl)cc1F (stereo not drawn) | 48.4 µM
6 | N#CC(c1ccc(C(F)(F)F)c(Cl)n1)c1ccc(Cl)cc1Cl (stereo not drawn) | 26.7 µM
7 | N#CC(c1ccc(F)cc1)c1ccc(C(F)(F)F)c(Cl)n1 (stereo not drawn) | 35.7 µM

tested on: not listed separately; test: as above; conditions: HeLa viability, CellTiter-Glo ATP luminescence; at 50 µM (top of the series)
Method in brief: as §1

Row | SMILES | activity change, negative = toxicity
8 | N#CC(c1ccc(F)cc1)c1cccc(C(F)(F)F)n1 (stereo not drawn) | 4.89% (inactive)
9 | N#Cc1cccc(C(C#N)c2ccc(Cl)cc2F)n1 (stereo not drawn) | 4.41% (inactive)
10 | CC(C)CC(C#N)c1ccc(Cl)cc1 (stereo not drawn) | -0.673% (inactive)
11 | N#CC(c1cccc(C(F)(F)F)n1)c1ccccc1OC(F)(F)F (stereo not drawn) | 6.21% (inactive)
12 | N#CC(c1ccc(Cl)cc1Cl)c1ncccc1Cl (stereo not drawn) | -10.4% (inactive)
13 | CCCCC(C#N)c1ccc(Cl)cc1F (stereo not drawn) | -1.43% (inactive)
14 | CCCCC(C#N)c1ccc(Cl)cc1Cl (stereo not drawn) | 0.128% (inactive)
15 | N#CC(c1ccc(Cl)cc1)c1ccc(Cl)cn1 (stereo not drawn) | -2.34% (inactive)
16 | N#CC(c1ccc(C(F)(F)F)cc1)c1cccc(Cl)n1 (stereo not drawn) | -3.15% (inactive)
17 | N#CC(CC1CC1)c1ccc(Cl)cc1 (stereo not drawn) | 4.91% (inactive)
18 | CCCCC(C#N)c1ccc(Cl)cc1 (stereo not drawn) | 1.19% (inactive)
19 | COc1cccc(C(C#N)c2ccc(F)cc2)n1 (stereo not drawn) | -7.47% (inactive)
20 | N#CC(c1cccc(Cl)n1)c1ccccc1OC(F)(F)F (stereo not drawn) | -11% (inactive)
21 | CCCCC(C#N)c1ccc(C(F)(F)F)cc1 (stereo not drawn) | 4.97% (inactive)
22 | N#Cc1cccc(C(C#N)c2ccccc2OC(F)(F)F)n1 (stereo not drawn) | -3.3% (inactive)
23 | CCCCC(C#N)c1ccccc1OC(F)(F)F (stereo not drawn) | 8.75% (inactive)

Row | SMILES | activity change, negative = toxicity
24 | CCCCC(C#N)c1ccc(F)cc1 (stereo not drawn) | 4.15% (inactive)
25 | N#CC(c1cccc(C(F)(F)F)n1)c1ccc(Cl)cc1F (stereo not drawn) | -5.15% (inactive)
26 | CC(C#N)(c1ccc(Cl)cc1)c1ccc(C(F)(F)F)cn1 (stereo not drawn) | -9.2% (inactive)
27 | Cc1ccc(C(C#N)c2ccc(F)cc2)nc1C#N (stereo not drawn) | -12.8% (inactive)
28 | Cc1ccc(C(C#N)c2ccccc2OC(F)(F)F)nc1C#N (stereo not drawn) | -0.14% (inactive)
29 | Cc1cccc(C(C#N)c2ccc(Cl)cc2)n1 (stereo not drawn) | -4.38% (inactive)
30 | Cc1ccc(C(C#N)c2ccc(Cl)cc2)nc1 (stereo not drawn) | 4.52% (inactive)
31 | N#Cc1cccc(C(C#N)c2ccc(Cl)cc2)n1 (stereo not drawn) | -0.235% (inactive)
32 | N#CC(c1ccc(Cl)cc1)c1cccc(C(F)(F)F)n1 (stereo not drawn) | -8.05% (inactive)
33 | CCCC(C#N)c1ccc(Cl)cc1 (stereo not drawn) | 2.14% (inactive)
34 | N#Cc1cccc(C(C#N)c2ccc(Cl)cc2Cl)n1 (stereo not drawn) | 7.33% (inactive)
35 | N#CC(c1cccc(Cl)n1)c1ccc(Cl)cc1F (stereo not drawn) | -3.91% (inactive)
36 | N#CC(c1ccc(Cl)cc1)c1ccc(C(F)(F)F)cn1 (stereo not drawn) | -0.58% (inactive)
37 | N#CC(c1ccc(Cl)cc1)c1ncccc1Cl (stereo not drawn) | -0.68% (inactive)
38 | N#CC(c1ccc(C(F)(F)F)c(Cl)n1)c1ccccc1OC(F)(F)F (stereo not drawn) | -4.77% (inactive)
